Laboratory results published in ChEMBL document CHEMBL4513216, “Probing the Open Global Health Chemical Diversity Library for Multistage-Active Starting Points for Next-Generation Antimalarials” (ACS Infect Dis, 2020).

Experiment: Toxicity liver stage against HepG2, at 10uM
Format: cell-based
Set-up: test concentration 10 uM, cell line HepG2-A16-CD81EGFP
Details: human, HepG2-A16-CD81EGFP cells; read-out: INHIBITION
In short: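 Uninfected HepG2-A16-CD81EGFP cells, 3 × 10^3 per well, 1536-well, plated on prespotted compound at 10 μM final, parasite-free screening media added to match infected plates; puromycin 10 μM positive, DMSO 0.5% negative; run in parallel with 48 h PbLuc assay at 37 °C, 5% CO2; viability by CellTiter-Glo luminescence, normalized to controls.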

| SMILES | cytotoxicity at 10 µM [%] |
| --- | --- |
| Cc1cccc(-c2noc([C@@H]3C[C@@H](O)CN3C)n2)c1 | -3.54 |
| Cn1cnc2cc(NC(=O)c3n[nH]c4c3CCC4)ccc21 | -0.806 |
| O=C(c1nnn(-c2ccc(F)cc2)n1)N(CCO)Cc1ccccc1 | 1.56 |
| Cc1c[nH]nc1C1CCN(C(=O)CC2CCCC2)C1 (stereo not drawn) | -4.15 |
| COc1cccc(C(=O)Nc2ccc(OCCC(N)=O)cc2)c1OC | 4.19 |
| NC(=O)CS(=O)(=O)Cc1ccc(OCc2ccc(F)cc2)cc1 | 4.93 |
| COc1cc(NC(=O)c2cccc(N(C)C)c2)cc(OC)c1 | 0.03 |
| CN(CC(=O)Nc1ccccc1)C(=O)CN(C)c1ccc(Cl)cn1 | -1.83 |
| Cc1ccc(F)c(CNc2ccn(CCC(N)=O)n2)c1 | -4.75 |
| Cc1ncc2c(n1)CCN(Cc1nc(Cc3ccccc3)no1)C2 | 0.414 |
| COc1ccc(C)cc1CN1CCN(Cc2nccn2C)CC1 | 5.5 |
| COC(=O)c1cc(NC2CCN(CC(F)(F)F)C2=O)ccc1C (stereo not drawn) | -0.812 |
| Cc1ocnc1C(=O)Nc1ccc(-c2nnc(N(C)C)o2)cc1 | 5.49 |
| COc1cc(Cl)ccc1C(=O)NCC(=O)Nc1nccs1 | 6.62 |
| CCN(Cc1ccco1)C(C)c1nc(C(C)C)no1 (stereo not drawn) | 15.6 |
| CCOc1ccccc1C(=O)N(C)C(C)c1ccc(S(C)(=O)=O)cc1 (stereo not drawn) | 12.9 |
| O=C(c1csc(-c2ccco2)n1)N1CCOc2ncccc21 | 10.2 |
| COC1CCN(C(=O)c2csc(-c3ccccc3F)n2)CC1 | -5.6 |
| N#Cc1ccc(N2CCCC2Cn2cccn2)nc1 (stereo not drawn) | 6.55 |
| CCNC(=O)NC(C)(C)C(=O)NCc1cccc(N2CC=CC2)c1 | 7.35 |

| SMILES | cytotoxicity at 10 µM [%] |
| --- | --- |
| CC(=O)Nc1cc(C(=O)Nc2cc(CC(C)(C)C)nn2C)ccc1F | 0.388 |
| O=C(c1cn(-c2cccc(Cl)c2F)nn1)N1CCCSCC1 | 3.98 |
| CC(Oc1ccc(S(C)(=O)=O)cc1)C(=O)NC(N)=O (stereo not drawn) | -5.69 |
| Cc1cc(NC(=O)NCCc2ccc(S(N)(=O)=O)cc2)n(C)n1 | -3.39 |
| CNC(=O)CN(C)Cc1ccc(F)cc1Cl | -2.9 |
| Cc1c(C(=O)NCCC(=O)N2CCOCC2)sc2ccc(F)cc12 | 4.5 |
| CC(C)(C)c1noc(CCCC(=O)N2CCCC(c3ccn[nH]3)C2)n1 (stereo not drawn) | -14.2 |
| O=S1(=O)CCC(c2nc(-c3cccc(Br)c3)no2)C1 (stereo not drawn) | 7.51 |
| COc1ccc(C(C)Nc2ncc(C(N)=O)cc2Cl)cc1F (stereo not drawn) | 5.37 |
| O=C(COCc1ccccc1Cl)N1CCN(c2ncccn2)CC1 | 6.43 |
| CC(C)Nc1ccnc(-c2ccnc3c2ccn3C)n1 | -5.2 |
| COCCc1noc(-c2ccc(-c3cc[nH]n3)nc2)n1 | -2.79 |
| c1csc(-c2noc(COCC3CCCO3)n2)c1 (stereo not drawn) | -1.62 |
| Cc1cccc(C2CCCN(C(=O)CN3CCOC3=O)C2)c1 (stereo not drawn) | -2.82 |
| CC(C)Cc1cn(C2CCN(C(C)CC3CC3)CC2)nn1 (stereo not drawn) | -2.9 |
| O=C1CCCCN1CC(=O)N1CCCC(c2ccccc2)C1 (stereo not drawn) | -1.05 |
| Cc1ccc(CCNc2ncnc3sc4c(c23)CCNC4)o1 | 3.94 |
| Cc1ncc(CO)c(CN2CCCC2c2nc3c(C)cccc3[nH]2)c1O (stereo not drawn) | 0.414 |
| Cc1cccc2nc(-c3nc4c([nH]3)CCCNC4=O)cn12 | 3.67 |
| NC1CCCc2nc(-c3ccccc3)ncc21 (stereo not drawn) | 4.93 |

| SMILES | cytotoxicity at 10 µM [%] |
| --- | --- |
| COC(C)(C)CC(C)NCc1nncn1C1CCCCC1 (stereo not drawn) | -2.87 |
| O=C(CN1C(=O)CCNC1=O)N1CCOC(c2ccc(F)cc2)C1 (stereo not drawn) | 5.11 |
| O=C(CCc1nc(Cl)n[nH]1)N1CCC2(CCCN(CC3CCC3)C2=O)C1 (stereo not drawn) | -5.3 |
| O=C1CC2(CCCC2)CN1CCOc1ccc(F)cc1 | 1.05 |
| Cc1cc(C(=O)N2CCCC3(C=Cc4ccccc4O3)CC2)cc(=O)[nH]1 (stereo not drawn) | 8.06 |
| CCNC(=O)[C@@H]1C[C@H](N)CN1c1cc(C(F)(F)F)nc(N(C)C)n1 | -14.1 |
| Cc1cc(-c2nc(-c3ccccn3)nn2C2CCN(C)CC2)nc(C)n1 | -3.14 |
| COCCN(Cc1sccc1C)C(=O)C1CCCN(C(N)=O)C1 (stereo not drawn) | -4.7 |
| O=c1c2cccc(F)c2ncn1CCN1CCOCC1 | 2.53 |
| O=C(NC1CC1)C1CNCCN1C(=O)CCc1ccc2c(c1)OCO2 (stereo not drawn) | -0.766 |
| CC(C)n1cnnc1CN(C)Cc1cnc(-c2cccs2)nc1 | 8.55 |
| COc1ccccc1C1CCN(C(=O)CN2C(=O)OC(C)(C)C2=O)CC1 | 8.12 |
| O=C(NCCCc1ccco1)c1ccc(N2CCOCC2)cc1 | -5.54 |
| O=C(CCC(=O)N1CCC(Cc2ccc(CO)cc2)C1)c1ccccc1 (stereo not drawn) | 0.727 |
| Cc1ccc(NC(=O)NCCCn2nc3ccccn3c2=O)cc1 | -19.1 |
| O=C(COc1ccc(Cl)cc1)N1CCN(c2cnccn2)CC1 | -20.4 |
| COc1c(-c2ccc(O)cc2)oc2cc(O)cc(O)c2c1=O [ISOKAEMPFERIDE] | 7.8 |
| CCCNC(=O)C(C)Nc1ccc(OCC)cc1 (stereo not drawn) [PROPETAMIDE] | 8.84 |
